Source: PubChem (Sanford-Burnham Center for Chemical Genomics)
Only some compounds are listed: those with a hit (about 1.8% of all), similar ones and a draw of the others.
XBP1 UPR activ: activators of adaptive XBP1 UPR arm, primary screen, cell-based, CHO-XBP1 luciferase reporter, luminescence, uHTS | IRE1-XBP1 UPR activation; percent of tunicamycin response, DMSO as zero | activation, % at 20 µM | actives 0.33% (n = 330,000);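 active = versus positive control, 20 µM dose yields 30% or more activation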
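Material: CHO cell line with stable XBP1 luciferase reporter; schedule: 16-18 h cell attachment at 37 °C, then 6 h compound exposure; signal: glow luminescence from Steady-Glo reagent; medium: serum-containing F12 medium, 10% FBS; benchmarks: tunicamycin 10 µg/mL and vehicle-only wells; read-out: percent activation relative to tunicamycin reference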
Jurkat NFkB inh: inhibitors of induced NF-kB luciferase reporter, primary screen, TCR NF-kB activation inhibitor project, cell-based, luminescence, uHTS | inhibition, % at 4 µM | Jurkat, PMA/ionomycin-induced NF-kB luciferase reporter | actives 0.53% (n = 330,000) | AID 435003, 2010; in the data active = inhibition above about 50%
CHOP UPR activ: activators of apoptotic CHOP UPR arm, primary screen, cell-based, CHO-CHOP luciferase reporter, luminescence, uHTS; UPR activation; percent of tunicamycin response over DMSO baseline; activation, % at 10 µM; actives 0.34% (n = 330,000);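 active = at 10 µM dose, activation of 40% or more, normalized to positive control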
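System: CHO-CHOP luciferase reporter cell line; amount: 500 cells/well; buffer or medium: F12 medium containing 10% fetal bovine serum; incubation: 6 h compound exposure at 37 °C after overnight seeding; measured by: luciferase luminescence after 10 min with Steady-Glo reagent; evaluation: % reporter activation, DMSO baseline versus tunicamycin full activation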
CRFBP-R2 block: antagonists of CRF-BP/CRF-R2 complex, primary screen, cell-based, HEK293, calcium dye fluorescence, uHTS | CRF-induced calcium fluorescence | inhibition, % at 11.8 µM | actives 0.59% (n = 350,000) | AID 588475, 2011;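 active = inhibition of the ligand-induced calcium signal above about 50% at the single tested concentration, limit read from the data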
697 NFkB inh: inhibitors of PMA/ionomycin-induced NF-kB reporter, 697 cells, primary screen, B-cell NF-kB inhibitor project, cell-based, luminescence, uHTS; 697 B-cell NF-kB luciferase reporter, 16 h; inhibition, % at 4 µM; AID 435022, 2010; actives 0.33% (n = 330,000); in the data active = inhibition above about 35%
Of the large screens only hits and unclear results are named; the others gave an inactive call.

CCOc1ccc(NC(=O)c2cccc(NC(C)=O)c2)cc1S(=O)(=O)N1CCCC1	none
O=C1C(Cl)=C(Nc2ccc(O)cc2)C(=O)c2ccccc21	CRFBP-R2 block 86
COc1ccc(C(C(=O)NC2CCCCC2)N(Cc2cccs2)C(=O)Cc2c[nH]c3ccccc23)cc1OC (centres undefined)	CRFBP-R2 block 52.5
COc1cc(CN2CCCC(N3CCN(c4ccccc4C)CC3)C2)ccc1O (centres undefined)	none
CCN(CC(=O)Nc1c(F)cccc1F)C(=O)c1cccc(-n2cnnn2)c1	none
Cc1ccc2c(c1)c1c(n2CCc2ccc(C)nc2)CCN(C)C1	none
FC(F)(F)c1nnc2sc(-c3cccs3)nn12	CRFBP-R2 block 52.0
COC1=C(Nc2ccc(O)cc2)C(=O)c2ccccc2C1=O	none
Cn1c(=NC(=O)C2=NNC(=O)CC2)sc2ccccc21	none
CS(=O)(=O)c1ccc(S(=O)CC(=O)OCc2ccccc2)c([N+](=O)[O-])c1 (centres undefined)	CRFBP-R2 block 53 (no result: XBP1 UPR activ, Jurkat NFkB inh, CHOP UPR activ, 697 NFkB inh)
O=C(CN1CCN(C(=O)c2ccco2)CC1)Nc1c2c(nc3c1CCC3)CCCC2	CRFBP-R2 block 71.7 (no result: XBP1 UPR activ, Jurkat NFkB inh, CHOP UPR activ, 697 NFkB inh)
Cc1ccc(NC(=O)c2ccccc2NS(=O)(=O)c2ccc(F)cc2)cc1S(=O)(=O)N1CCCCC1	CRFBP-R2 block 98
O=C(O)CC/C(=N\NC(=O)c1ccccc1)c1cccs1	none
CCc1sc(C(=O)NCCc2ccc(S(N)(=O)=O)cc2)cc1Br	CRFBP-R2 block 61
COc1ccc(C(=O)Nc2ccccc2-c2nnn(CC(N)=O)n2)cc1	none (no result: XBP1 UPR activ, Jurkat NFkB inh, CHOP UPR activ, 697 NFkB inh)
CC(=O)N1CCN(c2ccc(NS(=O)(=O)c3ccc(C)cc3)cc2)CC1	none
CCN(CC)c1ccc2cc(/C(N)=N/NC(=O)c3cccs3)c(=O)oc2c1	XBP1 UPR activ 92.8 (no result: CRFBP-R2 block)
O=C(NCCO)c1ccc2c3n(nc2c1)-c1ccc(Cl)cc1CO3	none
NCC[C@H](O)C(=O)N[C@@H]1C[C@H](N)[C@@H](O[C@H]2O[C@H](CN)[C@@H](O)[C@H](O)[C@H]2O)[C@H](O)[C@H]1O[C@H]1O[C@H](CO)[C@@H](O)[C@H](N)[C@H]1O	CRFBP-R2 block 64.3 (no result: XBP1 UPR activ, Jurkat NFkB inh, CHOP UPR activ, 697 NFkB inh)
CC(=O)Nc1ccc2nc3ccccc3nc2c1	CRFBP-R2 block 84
Cc1ccccc1-n1ncc2c(SCC(=O)N3c4ccccc4CC3C)ncnc21 (centres undefined)	CRFBP-R2 block 54.4
O=C(Oc1c(Br)cc([N+](=O)[O-])cc1Br)c1cccnc1	CRFBP-R2 block 68.4
CC(C)(C)OC(=O)NC(Cc1ccccc1)C(=O)N1CCC(C(=O)NCC(=O)Nc2ccc(F)cc2)CC1 (centres undefined)	CRFBP-R2 block 67
Cc1cccn2c(=O)c3cc(C(=O)NCCc4ccccc4)c(=N)n(Cc4ccco4)c3nc12	none
COc1ccccc1OCC(=O)NNC(=O)c1cnccn1	CRFBP-R2 block 55.7
Cc1ccccc1S(=O)(=O)Cc1ccc(C(=O)NCCCN2CCC(C)CC2)o1	none
COC(=O)c1cc(C#N)c(N(C)Cc2ccccc2)nc1C	CRFBP-R2 block 61.7
COC(=O)c1cc(C#N)c(NCc2ccccc2)nc1C	CRFBP-R2 block 53.8
Cc1ccc(-c2noc(CCC(=O)NCC3CCCO3)n2)cc1 (centres undefined)	none
O=C1NC(=Nc2ccccc2Cl)S/C1=C\c1cccc([N+](=O)[O-])c1O	CRFBP-R2 block 53.0
O=C1/C(=C\c2cc(Br)cc(Br)c2O)SC(=S)N1Cc1ccccc1	CRFBP-R2 block 63.6
CCN1C(=O)/C(=C\C=C\c2ccccc2[N+](=O)[O-])SC1=S	CRFBP-R2 block 68.6
O=[N+]([O-])c1cc([N+](=O)[O-])c2oc(-c3ccccc3)c(Br)c2c1O	CRFBP-R2 block 56.5 (no result: XBP1 UPR activ, Jurkat NFkB inh, CHOP UPR activ, 697 NFkB inh)
CC(=O)C[C@H](O)CC(=O)[C@@H]1OC(=O)CCCCCCCCc2ccccc21	none
CCOc1ccccc1N1CCN(C(=O)Cc2ccc(S(=O)(=O)N3CCOCC3)s2)CC1	CRFBP-R2 block 101
CN(C)c1ccc(/C(=N\O)c2ccccc2)cc1	CRFBP-R2 block 60.6
COc1ccc(COc2cccc3ccc(C)nc23)cc1F	none
CC1(O)CC(c2ccc(Cl)cc2)=NN1C(=O)c1ccc([N+](=O)[O-])cc1 (centres undefined)	CRFBP-R2 block 99.5
Cc1nnc(NC(=O)C2CCCN(c3ncccn3)C2)s1 (centres undefined)	CRFBP-R2 block 56.2
COc1cccc(NC(=O)Cc2nnc(SCC(=O)NC3CCCCC3)n2C)c1	none
COC(=O)c1c(C)oc2ccc(N(C(=O)c3ccncc3)S(=O)(=O)c3ccc4ccccc4c3)cc12	none
Cc1cc(C)cc(NC(=O)Cn2nnc(C(=O)NCc3ccc(F)cc3)c2N)c1	CRFBP-R2 block 75.8
O=C(COC(=O)C1CCN(S(=O)(=O)c2ccccc2)CC1)NC(=O)c1ccc(OC(F)F)cc1	CRFBP-R2 block 131.0
COc1cc(/C=C(\C#N)C(=O)N2CCc3ccccc32)ccc1O	none
COC(=O)C1=C(C(=O)c2ccccc2)C(c2ccc(O)c(OC)c2)n2nnnc2N1 (centres undefined)	CRFBP-R2 block 98
COCCN1Cc2cccc(C(=O)Nc3ccc(-c4nc5ccccc5[nH]4)cc3)c2C1=O	none
CCOC(=O)C1=C(Cc2ccc(C)cc2)C(=O)c2ccccc2C1=O	CHOP UPR activ 97 (no result: CRFBP-R2 block)
CCN(CC)c1ccc(NC2=C(Cl)C(=O)c3ccccc3C2=O)cc1	CRFBP-R2 block 59 (no result: XBP1 UPR activ, Jurkat NFkB inh, CHOP UPR activ, 697 NFkB inh)
COc1ccc(S(=O)(=O)NCc2nc3nc(C)cc(C)n3n2)cc1OC	none
COc1cc(/C=C2\C(=O)N(c3ccc(NC(C)=O)cc3)N=C2c2ccccc2)ccc1O	CRFBP-R2 block 68.0
O=C(N=Nc1c(O)[nH]c2ccc(Br)cc12)c1ccco1	none (no result: XBP1 UPR activ, Jurkat NFkB inh, CHOP UPR activ, 697 NFkB inh)
CC(C)(C)OC(=O)N1CCC(C(=O)Nc2cccc(C(=O)NC3CC3)c2)CC1	none (no result: XBP1 UPR activ, Jurkat NFkB inh, CHOP UPR activ, 697 NFkB inh)
CN1C(c2ccc(F)cc2)=CS/C1=C(/C#N)c1nnc(N2CCOCC2)n1-c1ccccc1	CRFBP-R2 block 95.5
CC1C(=O)N(Cc2cn(CCC3OCCO3)nn2)CCS(=O)(=O)N1Cc1ccc(-c2ccc(F)nc2)cc1 (centres undefined)	none (no result: XBP1 UPR activ, Jurkat NFkB inh, CHOP UPR activ, 697 NFkB inh)
O=C1NC(=S)S/C1=C\c1cccc([N+](=O)[O-])c1	CRFBP-R2 block 54.7 (no result: XBP1 UPR activ, Jurkat NFkB inh, CHOP UPR activ, 697 NFkB inh)
